In series [1] the test system is human erythroleukemia cell line (HEL). Put plainly: In vitro cell proliferation. The format is cell-based. Conditions: 72 hours exposure. An outline of the steps: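 HEL cells were seeded at 5×10^3/well and treated 24 h later for 72 h. Doses were 12.5–2,500 nM for the lipid prodrug (free or nanocapsule-loaded) and 5–1,000 nM for the parent nucleoside; blank nanocapsules were excipient-matched. Pellets were frozen at −80°C for ≥48 h, then read by CyQuant. Medium-only wells defined 100% viability. Three independent experiments in quadruplicate; Mann–Whitney test.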

For series [2] the following is noted: phosphate buffer, 37°C, after 24 hours; cited from earlier work.
The conditions of series [3]: cited from earlier work.
The conditions of series [4]: decitabine solution, human plasma, same conditions, after 6 hours; cited from earlier work.
For another series, the system named is HEL cells. Put plainly: Cell-cycle analysis. The format is cell-based, human. Conditions: 72 hours, decitabine solution 1,000 nM. An outline of the steps:
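HEL cells (RPMI 1640, 10% FBS, 1% antibiotics, 37°C, 5% CO2) were seeded at 5×10^4/well. After 24 h, they were treated with the test compound solution (1,000 nM), prodrug-loaded lipid nanocapsules (2,500 nM), excipient-matched blank nanocapsules or medium for 72 h. Cells were ethanol-fixed (70%, cold) and stained 15 min in the dark with 40 µg/mL propidium iodide plus 100 µg/mL RNase A. Phases were fitted by the Dean Jett Fox model. n=3 plates in triplicate; Mann–Whitney versus medium.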

Data on one molecule can be found in PMC6440450 (International Journal of Nanomedicine, 2019).

Like-named read-outs stand apart in the source and are kept apart here. Bounds are passed on as bounds.

In the case of `Nc1ncn([C@H]2C[C@H](O)[C@@H](CO)O2)c(=O)n1` [Decitabine], the “Concentration above which cell viability decreased” value in series [1] is reported as “above 50 nM”. Moreover, the Initial concentration recovered was under 50% in series [2] and under 40% in series [4]. Also, the Half-life in plasma in series [3] is 15 to 25 min. The “Cells arrested in G2/M” value with HEL cells came out at 17.2%.
